Measurements pooled from the literature.
Lines come from different studies, so protocols differ.
Target: Insulin receptor-related protein (INSRR, Homo sapiens, UniProt P14616)

SMILES | effect on | action | technique | concentration | endpoint | value
Cc1cc(NC(=O)c2cccc(S(F)(F)(F)(F)F)c2)cc(-n2ccn3nc(-c4cccnc4)cc23)c1 | cell-free assay |  | competition with immobilised ligand | 1 µM | remaining binding | 100%
Cc1ccc(C(=O)Nc2ccc(CN3CCN(C)CC3)c(C(F)(F)F)c2)cc1C#Cc1cnc2cccnn12 | cell-free assay |  |  | 23.5 nM | remaining signal | 100%
CC1=C(C#N)C(c2ccc3c(c2)c(NC(=O)c2ccccc2C)nn3C)C(C#N)=C(C)N1 | cell-free assay |  | competition with immobilised ligand | 1 µM | remaining binding | 100%
Cn1c(=O)n(-c2ccc(C(C)(C)C#N)cc2)c2c3cc(-c4cnc5ccccc5c4)ccc3ncc21 | enzyme activity | inhibitor |  | 10 µM | remaining activity | 80%
CCN(CC)c1ccc(C2=NNC(=O)CC2C)cc1[N+](=O)[O-] (stereo not shown) | enzyme activity | inhibitor |  | 10 µM | remaining activity | 97%
Oc1cccc(-c2nc(N3CCOCC3)c3oc4ncccc4c3n2)c1 | enzyme activity | inhibitor |  | 10 µM | remaining activity | 89%
Nc1nc(NC2CCCCC2)sc1C(=O)c1ccccc1 | enzyme activity | inhibitor |  | 10 µM | remaining activity | 25%
O=C1NC(=O)c2cc(Nc3ccc(F)cc3)c(Nc3ccc(F)cc3)cc21 | cell-free assay |  |  | 0.5 µM | remaining signal | 111%
COc1cc(Nc2cnc(C#N)c(O[C@H](C)CN(C)C)n2)ncc1-c1cnn(C)c1 | enzyme activity | inhibitor | radiometric | 1 µM | remaining activity | 103%
Cc1nc(Cc2cccc(C(F)(F)F)c2)sc1-c1ccc(C(N)=O)nc1 | cell-free assay |  | competition with immobilised ligand | 1 µM | remaining binding | 100%
Cc1ccc(Nc2nccc(N(C)c3ccc4c(C)n(C)nc4c3)n2)cc1S(N)(=O)=O | enzyme activity | inhibitor |  | 0.3 µM | inhibition | -22%
COc1ccc(COc2ccc(Cc3cnc(N)nc3N)cc2OC)cc1 | cell-free assay |  |  | 0.5 µM | remaining signal | 99.4%
CNC(=O)c1cc(Oc2ccc(NC(=O)Nc3ccc(Cl)c(C(F)(F)F)c3)cc2)ccn1 | enzyme activity | inhibitor |  | 10 µM | inhibition | 8%
COc1cc(/C=C/C(=O)CC(=O)/C=C/c2ccc(O)c(OC)c2)ccc1O | enzyme activity | inhibitor |  | 1 µM | activity vs control | 84%
CCS(=O)(=O)c1cc2cc(C[C@@](O)(CC(C)(C)c3ccc(F)cc3C(N)=O)C(F)(F)F)[nH]c2cn1 | cell-free assay |  | competition with immobilised ligand | 1 µM | remaining binding | 64%
CCCOc1ccc(OC)c(F)c1C(=O)c1ccc(C(=O)N[C@@H]2CNC[C@H]2NC(=O)c2ccc3[nH]ncc3c2)cc1 | enzyme activity | inhibitor |  | 10 µM | remaining activity | 87%
CC(C)CC(=O)N1CCc2nc(-c3ccc(Br)cc3)nc(N(C)Cc3ccccc3)c2C1 | cell-free assay |  | competition with immobilised ligand | 0.1 µM | remaining binding | 100%
O=C(Nc1cnn(-c2csc(C(=O)NC3COC3)c2)c1)Nc1ccccc1Cl | enzyme activity | inhibitor |  | 5 µM | remaining activity | 96%
CC(C)(C)c1nc2c(s1)c1nc(N)ncc1c1ccc(NS(=O)(=O)c3c(F)cccc3F)c(F)c12 | enzyme activity | inhibitor | radiometric | 1 µM | remaining activity | 107%
CC(=O)c1c(NS(C)(=O)=O)c2cc(-c3ccc(Cl)cc3)c(-c3ccc(Cl)cc3Cl)nc2n(C)c1=O | cell-free assay |  | competition with immobilised ligand | 1 µM | remaining binding | 93%
CCN(CC)CCNC(=O)c1c(C)[nH]c(/C=C2\C(=O)Nc3ccc(F)cc32)c1C | enzyme activity | inhibitor |  | 0.3 µM | inhibition | 25%
CN([C@@H]1CCc2c(CC(=O)O)c3cc(S(C)(=O)=O)ccc3n2C1)S(=O)(=O)c1ccc(F)cc1 | cell-free assay |  | competition with immobilised ligand | 1 µM | remaining binding | 100%
CCCS(=O)(=O)Nc1ccc(F)c(C(=O)c2c[nH]c3ncc(-c4ccc(Cl)cc4)cc23)c1F | enzyme activity | inhibitor |  | 1 µM | inhibition | < 10%
Cc1cnc(NC2CCOCC2)nc1-n1cnc(C(=O)NC(CN)c2cc(F)cc(Cl)c2)c1 (stereo not shown) | enzyme activity | inhibitor | radiometric | 1 µM | remaining activity | 70%
O=C(N[C@H]1CCCCC/C=C\C2C[C@@]2(C(=O)O)NC(=O)[C@@H]2C[C@@H](Oc3ccncc3)CN2C1=O)OC1CCCC1 (stereo partly shown) | binding |  | competition with immobilised ligand | 1 µM | remaining binding | 100%
CC(C)(O)[C@H]1CC[C@H](Nc2ccc3ncc(-c4cccc(C(F)(F)F)c4)n3n2)CC1 | enzyme activity | inhibitor |  | 1 µM | remaining activity | 77%
COc1cc2ncnc(Nc3ccc(Oc4ccccc4)cc3C)c2cc1OC | enzyme activity | inhibitor |  | 1 µM | inhibition | 3%
Nc1ncnc2occ(-c3ccc(NC(=O)Nc4cc(C(F)(F)F)ccc4F)cc3)c12 | cell-free assay |  |  | 20 µM | remaining signal | 0.85%
